Only a sample is shown.
Apaf1 activ: activators of human Apaf-1 apoptosome, primary screen, biochemical, DEVD-Rh110 fluorescence, uHTS. Apaf-1 apoptosome caspase-3 activation; active compounds read low. activity change, negative = activation, % at 20 µM. hit rate 0.31% among 330,000. AID 489031, 2010;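 active means activity change at or below -40% at 20 µM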
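system = biochemical Apaf-1 apoptosome reconstitution | buffer or medium = 20 mM HEPES pH 7.5 with CHAPS, BSA | also added = dATP and cytochrome c as apoptosome triggers, (Z-DEVD)2-Rh110 substrate | incubation = 30 min compound preincubation and 50 min reaction, both room temperature | measured by = fluorescence, 540 nm emission, 480 nm excitation | read-out basis = Caspase-3 cleavage activity downstream of Apaf-1 activation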
Rh110 interf act: Rh110 fluorescence interference by putative Apaf-1 activators, confirmation, artefact control for Apaf-1 activator project, biochemical, 20 µM. shares compounds with Apaf1 activ. quenched caspase reaction, Ex480/Em540. fluorescence interference (activity change), % at 20 µM, hits read low. 980 tested, under 10 active;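 active means mean activity change at or below -40% when tested at 20 µM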
Apaf-1 act conf: Apaf-1 activators, single-dose retest, confirmation, biochemical, fluorescence, DEVD-Rh110, 20 µM. reconstituted apoptosome caspase-3 activity; active compounds read low. AID 504617, 2011. shares compounds with Apaf1 activ. hit rate 5% among 980. activity change, negative = activation, % at 20 µM;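 active means mean activity change at or below -40%, meaning activation of 40% or more, at 20 µM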
Fluor interf act: fluorescence interference of Apaf-1 activator hits, dose response, artefact control for Apaf-1 activator project | shares compounds with Apaf1 activ | fluorescence interference counterscreen, Apaf-1 activator assay | EC50, µM | 55 tested, under 10 active | AID 588592, 2011; call rule not given here
Numbers without * were called inactive; nt = not tested or not shown.

SMILES | Apaf1 activ | Rh110 interf act | Apaf-1 act conf | others
CCOc1ccc(/C=C/[N+](=O)[O-])c2ccccc12 | 80 | nt | nt
CCN(CC)S(=O)(=O)c1ccc(/C=C/C(=O)OCC#N)cc1 | -82* | -7 | 5
CC1(OC(=O)c2ccc(Cl)nc2)C(=O)C=C2C=C3CCCN3C=C2C1=O (centres undefined) | 44 | nt | nt
O=C1CCc2ccc(OCCCCN3CCN(c4cccc(Cl)c4Cl)CC3)cc2N1 | 43 | nt | nt
COCC(C)N1C(=O)Cc2c1nc(N)c1c(N)nc(N3CCN(c4ccccc4F)CC3)c(C#N)c21 (centres undefined) | 97 | nt | nt
CC(C)(C)NC(=O)CC1C(=O)NCCN1Cc1c(F)cccc1Cl (centres undefined) | -41* | 1 | 7
Cc1cc(C)n2nc(SC(C)C(=O)N(C)c3ccccc3)nc2n1 (centres undefined) | -54* | 1 | 10
CC(C)(C)NC(=O)[C@@H]1C[C@@H]2CCCC[C@@H]2CN1C[C@@H](O)[C@H](Cc1ccccc1)NC(=O)[C@H](CC(N)=O)NC(=O)c1ccc2ccccc2n1 | 35 | nt | nt
COc1ccc(CN(C)C(=O)Cc2ccc(OC)c(S(=O)(=O)N3CCOCC3)c2)cc1OC | 60 | nt | nt
CC(C)N1CCc2c(sc(NC(=O)c3ccc(S(=O)(=O)N4CCc5ccccc54)cc3)c2C(N)=O)C1 | 46 | nt | nt
CCC1CCCCN1CCCNC(=O)CC1Oc2ccc(C)cc2NC1=O (centres undefined) | -93* | 8 | 11
COC(=O)CCC(=O)OC1(C)C(=O)C2=CN(C3CC3)C(c3ccc(OC)cc3)=CC2=C(Br)C1=O (centres undefined) | 61 | nt | nt
C/C(CCN1CCc2nc(-c3ccccc3)c(-c3ccccc3)cc2C1)=N\OC[C@@H](C)[C@H](OCc1ccccc1)C(C)C | 47 | nt | nt
S=C1NCCc2ccc(Cl)cc2C1c1ccccc1Cl (centres undefined) | -514* | 1 | 16
CCCC(=O)N1c2ccccc2[C@@H](N(C(C)=O)c2ccccc2)C[C@H]1C | -55* | 0 | 12
Cc1cc2c(N)cccc2nn1 | 97 | nt | nt
Cc1cc(O)c2c(c1O)C(=O)[C@]13C(=C2O)C(=O)[C@@H]2[C@@H](O)[C@H]1[C@@H]1[C@H](O)[C@H]3C(=O)C3=C(O)c4c(O)cc(C)c(O)c4C(=O)[C@]312 | 69 | nt | nt
O=C1Cc2ccccc2C(=O)N1CCc1ccccc1 | 79 | nt | nt
O=[N+]([O-])c1ccccc1-c1ccc(C(=S)N2CCCC2)o1 | 47 | nt | nt
CCN1CCN(C(=O)CN(c2cc(OC)ccc2OC)S(C)(=O)=O)CC1 | -191* | 3 | 13
COc1ccc(C(=O)NCCCNC(=O)c2cc3ccccc3[nH]2)cc1OC | -162* | 5 | 10
C#CCOCCOCCOCCNc1nc(N2CCN(C(=O)CCCCCCCCCCNC(=O)[C@H](CCCCN)n3cc(C)nn3)CC2)nc(N2CCN(C(=O)CCCCCCCCCCNC(=O)[C@@H]([C@H](C)O)n3cc(C)nn3)CC2)n1 | 54 | nt | nt
Cn1c(=O)oc2cc(S(=O)(=O)Nc3ccccc3O)ccc21 | -46* | 10 | 14
CC(C)(C)NC(=O)c1cc(-c2ccc3c(c2)OCO3)nc2ccccc12 | -71* | 4 | 1
Nc1cccc2nsnc12 | 68 | nt | nt
SMILES | Apaf1 activ | Rh110 interf act | Apaf-1 act conf | others
CCCCCc1cc(=O)oc2c(C(CCN3CCCCC3)c3ccc4c(c3)OCO4)c(OC)cc(OC)c12 (centres undefined) | 66 | nt | nt
O=C1Nc2ccccc2N(O)N1c1cc(-c2cccc(Cl)c2)no1 | -88* | -9 | 14
COc1ccc(OC)c(C2CC(=O)N3CN(c4cccc(Cl)c4)CSC3=C2C#N)c1 (centres undefined) | 81 | nt | nt
COc1ccc(Cn2nc(-c3ccccc3)c(N3CCCCC3)cc2=O)cc1 | 46 | nt | nt
O=S(=O)(/N=C/N1CCOCC1)c1ccc(Cl)cc1 | 43 | nt | nt
COc1ccc(CC2=CC(=O)c3ccccc3C2=O)cc1 | 50 | nt | nt
CC(C)(C)c1cc(CCC(=O)Nc2ccncc2)cc(C(C)(C)C)c1O | -450* | 4 | 11
Oc1c(Br)cc(Br)cc1C=Nc1cccnc1 | 79 | nt | nt
